Assay results published in ChEMBL document CHEMBL4270541, “Synthesis and antimicrobial evaluation of amino sugar-based naphthoquinones and isoquinoline-5,8-diones and their halogenated compounds” (Eur J Med Chem, 2018).
≈ marks a conversion by molar mass, not a printed value. Calls of active or inactive are those of the source. No cut-off for these calls is given here.

How the values were obtained:
Staphylococcus aureus [1] = assay: Ratio of MBC99.9 to MIC for Staphylococcus aureus INCQS 00015 ATCC 25923; assay type: functional
Outline: (§1)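 MBC/MIC ratio from the 24 h, 37°C microdilution MIC and the agar-plating MBC (99.9% growth inhibition). A ratio ≤2 was classed as bactericidal and ≥4 as bacteriostatic.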

[2] = Hemolytic activity against human erythrocytes assessed as hemolysis at 200 ug/ml after 3 hrs by spectrophotometric analysis relative to control; assay type: ADME, cell-based, Erythrocyte; settings: read-out: Activity
Outline: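 Erythrocytes collected in citrate tubes, washed three times with PBS pH 7.4 by centrifugation and resuspended in PBS. Incubated with compounds at 200 µg/mL for 3 h at 37°C. Released hemoglobin was read in the supernatant at 545 nm against 1% Triton X-100 (complete lysis) and 1% DMSO (negative control). Below 10% hemolysis was taken as hemocompatible. Three independent experiments.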

Escherichia coli [3] = assay: Bactericidal activity against Escherichia coli INCQS 00033 ATCC 25922 incubated for 24 hrs followed by transfer of microbial suspension to agar plates and measured after 24 hrs post transfer by resazurin dye-based colorimetric analysis; assay type: functional; settings: ATCC 25922 INCQS 00033, 24 h, read-out: MBC99.9
Outline: (§2)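 For MBC, 10 µL from each clear MIC well was plated on agar and incubated 24 h at 37°C. MBC is the minimum concentration inhibiting 99.9% of growth. […] Triplicate.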

Pseudomonas aeruginosa [4] = assay: Antimicrobial activity against Pseudomonas aeruginosa INCQS 00099 ATCC 27853 after 24 hrs by microdilution assay; assay type: functional; settings: INCQS 00099 ATCC 27853, 24 h
Staphylococcus simulans [5] = assay: Antimicrobial activity against Staphylococcus simulans INCQS 00254 ATCC 27851 assessed as zone of inhibition at 5 mg/ml after 18 to 24 hrs by disc diffusion method; assay type: functional; settings: read-out: IZ
Klebsiella pneumoniae = assay: Antimicrobial activity against Klebsiella pneumoniae INCQS 00083 ATCC 4352 assessed as zone of inhibition at 5 mg/ml after 18 to 24 hrs by disc diffusion method; assay type: functional; settings: read-out: IZ
[6] = test system: Staphylococcus epidermidis; assay: Antimicrobial activity against Staphylococcus epidermidis INCQS 00016 ATCC 12228 assessed as zone of inhibition at 5 mg/ml after 18 to 24 hrs by disc diffusion method; assay type: functional; settings: ATCC 12228 INCQS 00016, read-out: IZ
Pseudomonas aeruginosa [7] = assay: Bactericidal activity against Pseudomonas aeruginosa INCQS 00099 ATCC 27853 incubated for 24 hrs followed by transfer of microbial suspension to agar plates and measured after 24 hrs post transfer by resazurin dye-based colorimetric analysis; assay type: functional; settings: INCQS 00099 ATCC 27853, 24 h, read-out: MBC99.9; outline: as §2
[8] = test system: Staphylococcus epidermidis; assay: Ratio of MBC99.9 to MIC for Staphylococcus epidermidis INCQS 00016 ATCC 12228; assay type: functional, ATCC 12228 INCQS 00016; outline: as §1
[9] = test system: Staphylococcus epidermidis; assay: Bactericidal activity against Staphylococcus epidermidis INCQS 00016 ATCC 12228 incubated for 24 hrs followed by transfer of microbial suspension to agar plates and measured after 24 hrs post transfer by resazurin dye-based colorimetric analysis; assay type: functional; settings: ATCC 12228 INCQS 00016, 24 h, read-out: MBC99.9; outline: as §2
Staphylococcus simulans [10] = assay: Ratio of MBC99.9 to MIC for Staphylococcus simulans INCQS 00254 ATCC 27851; assay type: functional; outline: as §1
Pseudomonas aeruginosa [11] = assay: Antimicrobial activity against Pseudomonas aeruginosa INCQS 00099 ATCC 27853 assessed as zone of inhibition at 5 mg/ml after 18 to 24 hrs by disc diffusion method; assay type: functional; settings: read-out: IZ
Staphylococcus aureus [12] = assay: Antimicrobial activity against methicillin-resistant Staphylococcus aureus BMB9393 after 24 hrs by microdilution assay; assay type: functional; settings: BMB9393, 24 h
Proteus mirabilis = assay: Antimicrobial activity against Proteus mirabilis INCQS 00095 ATCC 15290 assessed as zone of inhibition at 5 mg/ml after 18 to 24 hrs by disc diffusion method; assay type: functional; settings: read-out: IZ
Staphylococcus aureus [13] = assay: Bactericidal activity against methicillin-resistant Staphylococcus aureus BMB9393 incubated for 24 hrs followed by transfer of microbial suspension to agar plates and measured after 24 hrs post transfer by resazurin dye-based colorimetric analysis; assay type: functional; settings: BMB9393, 24 h, read-out: MBC99.9
Outline: (§3)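 From MIC wells with no visible growth, 10 µL is transferred to agar plates and incubated 24 h at 37°C. MBC is the minimum concentration inhibiting 99.9% of growth. […] Triplicate.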

Staphylococcus aureus [14] = assay: Bactericidal activity against Staphylococcus aureus INCQS 00015 ATCC 25923 incubated for 24 hrs followed by transfer of microbial suspension to agar plates and measured after 24 hrs post transfer by resazurin dye-based colorimetric analysis; assay type: functional; settings: INCQS 00015 ATCC 25923, 24 h, read-out: MBC99.9; outline: as §3
Enterococcus faecalis = assay: Antimicrobial activity against Enterococcus faecalis INCQS 00234 ATCC 29212 assessed as zone of inhibition at 5 mg/ml after 18 to 24 hrs by disc diffusion method; assay type: functional; settings: ATCC 29212 INCQS 00234, read-out: IZ
[15] = test system: Staphylococcus epidermidis; assay: Antimicrobial activity against Staphylococcus epidermidis INCQS 00016 ATCC 12228 after 24 hrs by microdilution assay; assay type: functional; settings: ATCC 12228 INCQS 00016, 24 h
Staphylococcus aureus [16] = assay: Antimicrobial activity against methicillin-resistant Staphylococcus aureus BMB9393 assessed as zone of inhibition at 5 mg/ml after 18 to 24 hrs by disc diffusion method; assay type: functional; settings: read-out: IZ
Escherichia coli [17] = assay: Antimicrobial activity against Escherichia coli INCQS 00033 ATCC 25922 assessed as zone of inhibition at 5 mg/ml after 18 to 24 hrs by disc diffusion method; assay type: functional; settings: ATCC 25922 INCQS 00033, read-out: IZ
Staphylococcus aureus [18] = assay: Antimicrobial activity against Staphylococcus aureus INCQS 00015 ATCC 25923 after 24 hrs by microdilution assay; assay type: functional; settings: INCQS 00015 ATCC 25923, 24 h
Escherichia coli [19] = assay: Ratio of MBC99.9 to MIC for Escherichia coli INCQS 00033 ATCC 25922; assay type: functional, ATCC 25922 INCQS 00033; outline: as §1
Pseudomonas aeruginosa [20] = assay: Ratio of MBC99.9 to MIC for Pseudomonas aeruginosa INCQS 00099 ATCC 27853; assay type: functional; outline: as §1
Staphylococcus simulans [21] = assay: Antimicrobial activity against Staphylococcus simulans INCQS 00254 ATCC 27851 after 24 hrs by microdilution assay; assay type: functional; settings: INCQS 00254 ATCC 27851, 24 h
Staphylococcus simulans [22] = assay: Bactericidal activity against Staphylococcus simulans INCQS 00254 ATCC 27851 incubated for 24 hrs followed by transfer of microbial suspension to agar plates and measured after 24 hrs post transfer by resazurin dye-based colorimetric analysis; assay type: functional; settings: INCQS 00254 ATCC 27851, 24 h, read-out: MBC99.9; outline: as §2
Escherichia coli [23] = assay: Antimicrobial activity against Escherichia coli INCQS 00033 ATCC 25922 after 24 hrs by microdilution assay; assay type: functional; settings: ATCC 25922 INCQS 00033, 24 h
Staphylococcus aureus [24] = assay: Antimicrobial activity against Staphylococcus aureus INCQS 00015 ATCC 25923 assessed as zone of inhibition at 5 mg/ml after 18 to 24 hrs by disc diffusion method; assay type: functional; settings: read-out: IZ
Escherichia coli [25] = assay: Antimicrobial activity against Escherichia coli; assay type: functional
Escherichia coli [26] = assay: Bactericidal activity against Escherichia coli; assay type: functional
[27] = test system: Staphylococcus epidermidis; assay: Bactericidal activity against Staphylococcus epidermidis INCQS 00016 ATCC 12228 at 256 ug/ml incubated for 24 hrs followed by transfer of microbial suspension to agar plates and measured after 24 hrs post transfer by resazurin dye-based colorimetric analysis; assay type: functional, organism-based; settings: ATCC 12228 INCQS 00016; outline: as §2
[28] = test system: Staphylococcus epidermidis; assay: Antimicrobial activity against Staphylococcus epidermidis INCQS 00016 ATCC 12228 at 256 ug/ml after 24 hrs by microdilution assay; assay type: functional, organism-based; settings: ATCC 12228 INCQS 00016
Staphylococcus aureus [29] = assay: Ratio of MBC99.9 to MIC for methicillin-resistant Staphylococcus aureus BMB9393; assay type: functional
Outline: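 MBC (99.9% kill on agar subculture of clear MIC wells, 24 h, 37°C) divided by broth microdilution MIC (24 h, 37°C). Ratio ≤2 taken as bactericidal and ≥4 as bacteriostatic.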

SMILES | Ratio (Staphylococcus aureus [1]) | hemolysis at 3 h, 200 ug/ml [2] | MBC (Escherichia coli [3]) | MIC (Pseudomonas aeruginosa [4]) | zone of inhibition at 5000 µg/mL (Staphylococcus simulans [5]) | zone of inhibition at 5000 µg/mL (Klebsiella pneumoniae) | zone of inhibition at 5000 µg/mL [6] | MBC (Pseudomonas aeruginosa [7]) | Ratio (Staphylococcus simulans [10]) | zone of inhibition at 5000 µg/mL (Pseudomonas aeruginosa [11]) | MIC (Staphylococcus aureus [12]) | zone of inhibition at 5000 µg/mL (Proteus mirabilis) | MBC (Staphylococcus aureus [13]) | MBC (Staphylococcus aureus [14]) | zone of inhibition at 5000 µg/mL (Enterococcus faecalis) | zone of inhibition at 5000 µg/mL (Staphylococcus aureus [16]) | zone of inhibition at 5000 µg/mL (Escherichia coli [17]) | MIC (Staphylococcus aureus [18]) | Ratio (Escherichia coli [19]) | Ratio (Pseudomonas aeruginosa [20]) | other results
NC1=CC(=O)c2ccccc2C1=O | 1 | 10.1 to 14.4% | 32 µg/mL (≈ 185 µM) | 64 µg/mL (≈ 370 µM) | 18 mm | 0 mm | 17 mm | 64 µg/mL (≈ 370 µM) | 1 | 12 mm | 64 µg/mL (≈ 370 µM) | 0 mm | 64 µg/mL (≈ 370 µM) | 64 µg/mL (≈ 370 µM) | 0 mm | 17 mm | 20 mm | 64 µg/mL (≈ 370 µM) | 1 | 1 | Ratio [8]: 1; MBC [9]: 128 µg/mL (≈ 739 µM); MIC [15]: 128 µg/mL (≈ 739 µM); MIC (Staphylococcus simulans [21]): 64 µg/mL (≈ 370 µM); MBC (Staphylococcus simulans [22]): 64 µg/mL (≈ 370 µM); MIC (Escherichia coli [23]): 32 µg/mL (≈ 185 µM); zone of inhibition at 5000 µg/mL (Staphylococcus aureus [24]): 15 mm
COC(=O)c1c(CBr)nc(C)c2c1C(=O)C(Br)=C(Nc1ccc(Cl)cc1)C2=O | – | – | – | – | – | – | – | – | – | – | – | – | – | – | – | – | – | – | – | – | MIC (Escherichia coli [25]): 2 to 4 µg/mL (≈ 3.78 to 7.57 µM); MBC (Escherichia coli [26]): 2 to 4 µg/mL (≈ 3.78 to 7.57 µM)
COC(=O)c1c(C)nc(C)c2c1C(=O)C(Br)=C(Nc1ccc(OC)cc1)C2=O | – | – | – | – | – | – | – | – | – | – | – | – | – | – | – | – | – | – | – | – | MIC (Escherichia coli [25]): 2 to 4 µg/mL (≈ 4.49 to 8.98 µM); MBC (Escherichia coli [26]): 2 to 4 µg/mL (≈ 4.49 to 8.98 µM)
NC1=C(Cl)C(=O)c2ccccc2C1=O | 1 | 10.1 to 14.4% | 128 µg/mL (≈ 617 µM) | 16 µg/mL (≈ 77.1 µM) | 14 mm | 0 mm | 21 mm | 16 µg/mL (≈ 77.1 µM) | 1 | 15 mm | 64 µg/mL (≈ 308 µM) | 0 mm | 64 µg/mL (≈ 308 µM) | 64 µg/mL (≈ 308 µM) | 0 mm | 20 mm | 10 mm | 64 µg/mL (≈ 308 µM) | 1 | 1 | Activity [27]: inactive; Activity [28]: inactive; MIC (Staphylococcus simulans [21]): 128 µg/mL (≈ 617 µM); MBC (Staphylococcus simulans [22]): 128 µg/mL (≈ 617 µM); MIC (Escherichia coli [23]): 128 µg/mL (≈ 617 µM); zone of inhibition at 5000 µg/mL (Staphylococcus aureus [24]): 12 mm
NC1=C(Br)C(=O)c2ccccc2C1=O | 1 | 10.1 to 14.4% | 64 µg/mL (≈ 254 µM) | 32 µg/mL (≈ 127 µM) | 17 mm | 0 mm | 12 mm | 32 µg/mL (≈ 127 µM) | 1 | 14 mm | 64 µg/mL (≈ 254 µM) | 0 mm | 64 µg/mL (≈ 254 µM) | 64 µg/mL (≈ 254 µM) | 0 mm | 16 mm | 8 mm | 64 µg/mL (≈ 254 µM) | 1 | 1 | Ratio [8]: 1; MBC [9]: 128 µg/mL (≈ 508 µM); Ratio (Staphylococcus aureus [29]): 1; MIC [15]: 128 µg/mL (≈ 508 µM); MIC (Staphylococcus simulans [21]): 128 µg/mL (≈ 508 µM); MBC (Staphylococcus simulans [22]): 128 µg/mL (≈ 508 µM); MIC (Escherichia coli [23]): 64 µg/mL (≈ 254 µM); zone of inhibition at 5000 µg/mL (Staphylococcus aureus [24]): 10 mm
